What was measured:
[1] = test system: Human immunodeficiency virus 1; experiment: Antiviral activity against HIV-1 LAI infected in human MT2 cells; format: functional, organism-based; settings: Human immunodeficiency virus 1, LAI
[2] = biological target: Protease (Human immunodeficiency virus 1, UniProt Q9YQ12); experiment: Inhibition of wild type HIV-1 NL4-3 protease expressed in Escherichia coli Rosetta (DE3)pLysS using Ac-Thr-Ile-Nle-Nle-Gln-Arg-NH2 as substrate by fluorescence assay
[3] = test system: Human immunodeficiency virus 1; experiment: Antiviral activity against ATV resistant HIV1 harboring protease L23I/E34Q/K43I/M46I/I50L/G51A/L63P/A71V/V82A/T91A mutant infected in human MT4 cells assessed as reduction in p24 Gag protein production after 7 days by chemiluminescent enzyme immunoassay; format: functional, organism-based; settings: Human immunodeficiency virus 1, MT4, 168 h
In short: (§1)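 Variants had been selected by passaging HIV-1 NL4-3 in MT-4 cells under increasing PI concentrations (up to 5 μM). Assays were run in duplicate; values are means (± S.D.) of two independent experiments.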

[4] = test system: Human immunodeficiency virus 1; experiment: Antiviral activity against APV resistant HIV1 harboring protease L10F/M46I/I50V/I85V mutant infected in human MT4 cells assessed as reduction in p24 Gag protein production after 7 days by chemiluminescent enzyme immunoassay; format: functional, organism-based; settings: Human immunodeficiency virus 1, MT4, 168 h; in short: as §1
[5] = test system: Human immunodeficiency virus 1; experiment: Antiviral activity against LPV resistant HIV1 harboring protease L10F/[…]I54V/V82A mutant infected in human MT4 cells assessed as reduction in p24 Gag protein production after 7 days by chemiluminescent enzyme immunoassay; format: functional, organism-based; settings: Human immunodeficiency virus 1, MT4, 168 h; in short: as §1
[6] = test system: Human immunodeficiency virus 1; experiment: Resistance index, ratio of EC50 for antiviral activity against APV resistant HIV1 harboring protease L10F/M46I/I50V/I85V mutant infected in human MT4 cells to EC50 for antiviral activity against wild type HIV1 NL4-3 infected in human MT4 cells; format: functional
[7] = test system: Human immunodeficiency virus 1; experiment: Antiviral activity against wild type HIV1 NL4-3 infected in human MT4 cells assessed as reduction in p24 Gag protein production after 7 days by chemiluminescent enzyme immunoassay; format: functional, organism-based; settings: Human immunodeficiency virus 1, NL4-3, MT4, 168 h
[8] = test system: Human immunodeficiency virus 1; experiment: Resistance index, ratio of EC50 for antiviral activity against ATV resistant HIV1 harboring protease L23I/E34Q/K43I/M46I/I50L/G51A/L63P/A71V/V82A/T91A mutant infected in human MT4 cells to EC50 for antiviral activity against wild type HIV1 NL4-3 infected in human MT4 cells; format: functional
[9] = test system: Human immunodeficiency virus 1; experiment: Resistance index, ratio of EC50 for antiviral activity against LPV resistant HIV1 harboring protease L10F/[…]I54V/V82A mutant infected in human MT4 cells to EC50 for antiviral activity against wild type HIV1 NL4-3 infected in human MT4 cells; format: functional

Sequence of Protease (Q9YQ12 whole entry): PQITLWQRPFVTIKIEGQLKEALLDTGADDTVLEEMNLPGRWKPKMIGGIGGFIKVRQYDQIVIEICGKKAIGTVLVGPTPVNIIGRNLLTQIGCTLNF

SMILES	IC50 [1] [nM]	Ki [2] [nM]	EC50 [3] [nM]	EC50 [4] [nM]	EC50 [5] [nM]	Ratio EC50 [6]	EC50 [7] [nM]	Ratio EC50 [8]	Ratio EC50 [9]
COc1ccc(S(=O)(=O)N(CC(C)C)C[C@@H](O)[C@H](Cc2ccccc2)NC(=O)O[C@H]2C[C@H]3CO[C@H]4CCC[C@@H]2[C@@H]34)cc1	> 1000	0.45							
Cc1cccc(C)c1OCC(=O)N[C@@H](Cc1ccccc1)[C@@H](O)C[C@H](Cc1ccccc1)NC(=O)[C@H](C(C)C)N1CCCNC1=O [LOPINAVIR]			> 1000	390	> 1000				
CC(C)CN(C[C@@H](O)[C@H](Cc1ccccc1)NC(=O)O[C@@H]1C[C@@H]2CO[C@@H]3OCC[C@H]1[C@H]23)S(=O)(=O)c1ccc2nc(NC3CC3)sc2c1	0.9	0.5							
CC(C)CN(C[C@@H](O)[C@H](Cc1ccccc1)NC(=O)O[C@H]1CC2CO[C@H]3OCC[C@@H]1[C@@H]23)S(=O)(=O)c1ccc2nc(NC3CC3)sc2c1 (stereo partly specified)	1.4	0.01							
CC(C)CN(C[C@@H](O)[C@H](Cc1ccccc1)NC(=O)O[C@H]1CO[C@H]2OCC[C@H]21)S(=O)(=O)c1ccc(N)cc1			24						
CC(C)CN(C[C@@H](O)[C@H](Cc1cc(F)cc(F)c1)NC(=O)O[C@H]1CC2CO[C@H]3OCC[C@@H]1[C@@H]23)S(=O)(=O)c1ccc2nc(NC3CC3)sc2c1 (stereo partly specified)	0.023	0.012	1.5	0.32	2	0.3	2	1	2
COC(=O)N[C@H](C(=O)N[C@@H](Cc1ccccc1)[C@@H](O)CN(Cc1ccc(-c2ccccn2)cc1)NC(=O)[C@@H](NC(=O)OC)C(C)(C)C)C(C)(C)C [ATAZANAVIR]			> 1000	70	29	21	3.3	>303	9
COc1ccc(S(=O)(=O)N(CC(C)C)C[C@@H](O)[C@H](Cc2ccccc2)NC(=O)O[C@@H]2C[C@@H]3CO[C@@H]4OCC[C@H]2[C@H]34)cc1	9	0.008							
CC(C)CN(C[C@@H](O)[C@H](Cc1cc(F)cc(F)c1)NC(=O)O[C@@H]1C[C@@H]2CO[C@@H]3OCC[C@H]1[C@H]23)S(=O)(=O)c1ccc2nc(NC3CC3)sc2c1	0.027	0.002	0.6	0.3	2	0.2	1.2	0.3	1
COc1ccc(S(=O)(=O)N(CC(C)C)C[C@@H](O)[C@H](Cc2ccccc2)NC(=O)O[C@H]2C[C@H]3CO[C@H]4O[C@H](C)C[C@@H]2[C@@H]34)cc1	130	0.05							
COc1ccc(S(=O)(=O)N(CC(C)C)C[C@@H](O)[C@H](Cc2ccccc2)NC(=O)O[C@H]2C[C@H]3CO[C@H]4OCC[C@@H]2[C@@H]34)cc1	31	0.045							
COc1ccc(S(=O)(=O)N(CC(C)C)C[C@@H](O)[C@H](Cc2ccccc2)NC(=O)O[C@H]2C[C@H]3CCO[C@H]4OC[C@@H]2[C@@H]34)cc1	29	0.005							
COc1ccc(S(=O)(=O)N(CC(C)C)C[C@@H](O)[C@H](Cc2ccccc2)NC(=O)O[C@H]2C[C@@H]3CO[C@@H]4OC[C@H]2[C@H]34)cc1	21	0.05							
CC(C)CN(C[C@@H](O)[C@H](Cc1ccccc1)NC(=O)O[C@H]1CCOC1)S(=O)(=O)c1ccc(N)cc1			> 1000	> 1000	190	>11	87	11	2
COc1ccc(S(=O)(=O)N(CC(C)C)C[C@@H](O)[C@H](Cc2ccccc2)NC(=O)O[C@@H]2C[C@@H]3CO[C@@H]4CCC[C@H]2[C@H]34)cc1	> 1000	4.55							
COC[C@@H]1C[C@@H]2[C@H]3[C@H](CO[C@H]3O1)C[C@@H]2OC(=O)N[C@@H](Cc1ccccc1)[C@H](O)CN(CC(C)C)S(=O)(=O)c1ccc(OC)cc1	248	0.09							

Source: ChEMBL document CHEMBL4190391 (J Med Chem, 2018)
